Calls of active or inactive are those of the source. The calls are words filed in the database; no cut-off is given here.
Legend:
K562 = assay: Cytotoxicity against human K562 cells after 72 hrs by MTT assay; assay type: functional, cell-based; details: K562, 72 h
Summary of the method: (§1)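 Cells seeded in 96-well plates: HeLa 2000, MDA-MB-361 7000, MDA-MB-453 3000, K562, A549 and MRC-5 5000 per well. Compounds added at 5–100 μM (final), DMSO ≤0.5%, in RPMI-1640 with 10% FBS. Added after 24 h, except K562 at 2 h after seeding. Exposure 72 h, then MTT 4 h at 37 °C, SDS solubilization, A570 read. IC50 is the mean ± SD of three independent experiments.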

MDA-MB-361 = assay: Cytotoxicity against human MDA-MB-361 cells after 72 hrs by MTT assay; assay type: functional, cell-based; details: MDA-MB-361, 72 h; summary of the method: as §1
MDA-MB-453 = assay: Cytotoxicity against human MDA-MB-453 cells after 72 hrs by MTT assay; assay type: functional, cell-based; details: MDA-MB-453, 72 h; summary of the method: as §1
HeLa [1] = assay: Cytotoxicity against human HeLa cells after 72 hrs by MTT assay; assay type: functional, cell-based; summary of the method: as §1
MRC5 = assay: Cytotoxicity against human MRC5 cells after 72 hrs by MTT assay; assay type: cell-based; details: MRC5, 72 h; summary of the method: as §1
A549 = assay: Cytotoxicity against human A549 cells after 72 hrs by MTT assay; assay type: functional, cell-based; details: A549, 72 h; summary of the method: as §1
DNA [2] = assay: Binding affinity to calf thymus DNA after 1.5 hrs by spectroscopic titration; assay type: nucleic-acid assay; details: Bos taurus
Summary of the method: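 Absorbance titration in 40 mM bicarbonate buffer pH 8.4. Compound held fixed at 40 μM, CT-DNA varied at (0.2–1.6) × 10⁻⁴ M. Mixtures incubated 1.5 h at 37 °C, then UV–Vis spectra recorded from 200 to 800 nm. K_B taken from a plot of [DNA]/(εA − εF) versus [DNA].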

HeLa [3] = assay: Induction of apoptosis in human HeLa cells at IC90 after 24 hrs by propidium iodide staining-based FACS flow cytometric analysis in presence of caspase-8 inhibitor Z-IETD-FMK; assay type: functional, cell-based
HeLa [4] = assay: Cell cycle arrest in human HeLa cells assessed as accumulation at subG1 phase at 2 times IC50 after 24 hrs by propidium iodide staining-based FACS flow cytometric analysis (reference value: 9.10%); assay type: functional
HeLa [5] = assay: Induction of apoptosis in human HeLa cells at IC90 after 24 hrs by propidium iodide staining-based FACS flow cytometric analysis in presence of caspase-3 inhibitor Z-DEVD-FMK; assay type: functional, cell-based
HeLa [6] = assay: Cell cycle arrest in human HeLa cells assessed as accumulation at S phase at IC50 after 24 hrs by propidium iodide staining-based FACS flow cytometric analysis (reference value: 16.22%); assay type: functional
HeLa [7] = assay: Cell cycle arrest in human HeLa cells assessed as accumulation at subG1 phase at IC50 after 24 hrs by propidium iodide staining-based FACS flow cytometric analysis (reference value: 9.10%); assay type: functional
DNA [8] = assay: Binding affinity to calf thymus DNA at 20 to 80 uM after 1.5 hrs by UV-vis spectrophotometric analysis; assay type: nucleic-acid assay; details: Bos taurus
Summary of the method: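 UV–Vis spectra (200–800 nm, 1 cm cells) of compound at 20, 40, 60 or 80 μM, with or without 0.12 mM CT-DNA. CT-DNA was dissolved in 10 mM Tris-HCl pH 7.9. Mixtures were in 40 mM bicarbonate buffer pH 8.4, incubated 1.5 h at 37 °C with occasional vortexing.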

HeLa [9] = assay: Induction of apoptosis in human HeLa cells at IC90 after 24 hrs by propidium iodide staining-based FACS flow cytometric analysis in presence of caspase-9 inhibitor Z-LEHD-FMK; assay type: functional, cell-based
HeLa [10] = assay: Cell cycle arrest in human HeLa cells assessed as accumulation at G2/M phase at IC50 after 24 hrs by propidium iodide staining-based FACS flow cytometric analysis (reference value: 21.66%); assay type: functional
HeLa [11] = assay: Cell cycle arrest in human HeLa cells assessed as accumulation at G1 phase at IC50 after 24 hrs by propidium iodide staining-based FACS flow cytometric analysis (reference value: 51.97%); assay type: functional
Escherichia coli = assay: Induction of Escherichia coli XL1 blue pUC18 DNA cleavage assessed as conversion of supercoiled DNA to relaxed circular DNA at 2 mM after 90 mins by agarose gel electrophoresis
Summary of the method: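 Supercoiled pUC18 (262 ng, from E. coli XL1 blue) incubated with 2 mM compound in 20 μL of 40 mM bicarbonate buffer pH 8.4 at 37 °C for 90 min. Reaction stopped with loading buffer. Analyzed on 1% agarose in TAE pH 8.24 at 80 V and stained with ethidium bromide (0.5 µg/mL).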

HeLa [12] = assay: Cell cycle arrest in human HeLa cells assessed as accumulation at S phase at 2 times IC50 after 24 hrs by propidium iodide staining-based FACS flow cytometric analysis (reference value: 16.22%); assay type: functional
HeLa [13] = assay: Cell cycle arrest in human HeLa cells assessed as accumulation at G2/M phase at 2 times IC50 after 24 hrs by propidium iodide staining-based FACS flow cytometric analysis (reference value: 21.66%); assay type: functional
HeLa [14] = assay: Cell cycle arrest in human HeLa cells assessed as accumulation at G1 phase at 2 times IC50 after 24 hrs by propidium iodide staining-based FACS flow cytometric analysis (reference value: 51.97%); assay type: functional
[15] = system: Radical scavenging activity; assay: Antioxidant activity assessed as DPPH radical scavenging activity after 30 mins by spectrophotometric analysis; assay type: functional
Summary of the method: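 Test solutions at 8–1000 μM in methanol mixed 1:1 by volume with 200 μM DPPH in methanol, kept 30 min in the dark at room temperature. Absorbance read at 517 nm against blanks without DPPH. Percent scavenging = (A_DPPH − A_sample)/A_DPPH × 100. IC50 (concentration halving DPPH absorbance) read from a plot of % versus concentration. Ascorbic acid and BHT used as standards.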

Structure (SMILES)	IC50 (K562) [µM]	IC50 (MDA-MB-361) [µM]	IC50 (MDA-MB-453) [µM]	IC50 (HeLa [1]) [µM]	IC50 (MRC5) [µM]	IC50 (A549) [µM]	Activity (HeLa [3])	Activity (HeLa [4])	Activity (HeLa [5])	Activity (HeLa [6])	Activity (HeLa [7])	Activity (DNA [8])	Activity (HeLa [9])	Activity (HeLa [10])	Activity (HeLa [11])	Activity (Escherichia coli)	Activity (HeLa [12])	Activity (HeLa [13])	Activity (HeLa [14])	IC50 [15] [µM]	further results
CCOC(=O)/C(=C/C(=O)c1cccc2c1C(=O)c1ccccc1C2=O)Nc1ccccc1	100	100	100	100	100	100															
CC[n+]1c(-c2ccccc2)c2cc(N)ccc2c2ccc(N)cc21																					Kb (DNA [2]): 7 ×10⁷ /M
CCOC(=O)/C(CC(=O)c1cccc2c1C(=O)c1ccccc1C2=O)=N\NC(=S)NC1CCCCC1	2.35	32.6	4.64	9.15	13.6	13.9	Active	Active	Active	Active	Active	Active	Active	Active	Active	inactive	Active	Active	Active	16.4	
Cc1cc(C(C)(C)C)c(O)c(C(C)(C)C)c1 [BUTYLATED HYDROXYTOLUENE]																				33.9	
CCOC(=O)/C(CC(=O)c1cccc2c1C(=O)c1ccccc1C2=O)=N\NC(=S)NCc1ccco1	2.63	47.8	19.4	19	38.6	22.6	Active	Active	Active	Active	Active	Active	Active	Active	Active	inactive	Active	Active	Active	35.8	
CCOC(=O)/C(CC(=O)c1cccc2c1C(=O)c1ccccc1C2=O)=N\NC(=S)NCc1cccnc1	2.17	50.5	17.7	18.1	13.6	23.4	Active	Active	Active	Active	Active	Active	Active	Active	Active	inactive	Active	Active	Active	46.9	
O=C1O[C@H]([C@@H](O)CO)C(O)=C1O [ASCORBIC ACID]																				15.9	
CCOC(=O)/C(CC(=O)c1cccc2c1C(=O)c1ccccc1C2=O)=N/NC(N)=S	7.99	30.7	13.6	14.4	36.2	29	Active	Active	Active	Active	Active	Active	Active	Active	Active	inactive	Active	Active	Active	20.5	Kb (DNA [2]): 0.55 ×10⁹ /M
CCOC(=O)/C(CC(=O)c1cccc2c1C(=O)c1ccccc1C2=O)=N\NC(=S)Nc1ccc(C)cc1	3.97	32.6	11.3	21	30.3	22.5	Active	Active	Active	Active	Active	Active	Active	Active	Active	inactive	Active	Active	Active	41	Kb (DNA [2]): 2.91 ×10⁹ /M
CCCCNC(=S)N/N=C(/CC(=O)c1cccc2c1C(=O)c1ccccc1C2=O)C(=O)OCC	3.8	30.8	11.5	10.9	21.1	19.6	Active	Active	Active	Active	Active	Active	Active	Active	Active	inactive	Active	Active	Active	25.8	
CCOC(=O)/C(CC(=O)c1cccc2c1C(=O)c1ccccc1C2=O)=N\Nc1ccccc1	40	40	40	40	40	40															

— ChEMBL document CHEMBL2390837, “Synthesis, cytotoxic activity and DNA-interaction studies of novel anthraquinone-thiosemicarbazones with tautomerizable methylene group” (Eur J Med Chem, 2013)
